Measured values as given in the EternaBench riboswitch data.

Tested on: MS2 coat protein
Test: apparent Kd, MS2 coat protein; higher = weaker binding; RNA-MaP array; FMN 200 µM where present
Summary of the method: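 Stalled E. coli RNA polymerase transcribed each design on Illumina sequencing-chip clusters. The clusters were titrated with SNAP-549-labelled MS2 coat protein, starting at 0.7 or 1.5 nM and doubling up to 3 µM, first without ligand and then with constant ligand, in 100 mM Tris-HCl pH 7.5, 80 mM KCl, 4 mM MgCl2, BSA, DTT, yeast tRNA and Tween-20. Green signal was normalised to red-channel RNA signal and to the control-cluster median Fmax. The apparent Kd is the median of filtered binding-curve fits made for each cluster.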

[1] = designed as: OFF switch for flavin mononucleotide, no ligand
[2] = ligand present: flavin mononucleotide, designed as: OFF switch for flavin mononucleotide
[3] = designed as: ON switch for flavin mononucleotide, no ligand
[4] = ligand present: flavin mononucleotide, designed as: ON switch for flavin mononucleotide

Row | Sequence | apparent Kd [1] [nM] | apparent Kd [2] [nM] | apparent Kd [3] [nM] | apparent Kd [4] [nM]
1 | GUCAGCUCGUGAGGAUAUACAACACUGCUUCUGCAGUGUAUUAAGAUCACAUGAGGAUCACCCAUGUAGAAGGCACGAGCUGAU | 12.8 | 234 | – | –
2 | GUCAGCUCGUGAGGAUAUACAACAUUGCUUCGGCAGUGUAUUAAGAUCACAUGAGGAUCACCCAUGUAGAAGGCACGAGCUGAU | 14.1 | 243 | – | –
3 | GUCAGCUCGUGAGGAUAUACAUGAGGAUCACCCAUGUGAUCAAUAGCAGCUUCGGCUGCAUACAUGUAGAAGGCACGAGCUGAU | 43.1 | 62.9 | – | –
4 | GUCAGCUCGUGAGGAUAUACAUGUGCUGGAUACAGCACUAUUGAGUUCACAUGAGGAUCACCCAUGUAGAAGGCACGAGCUGAU | 15.1 | 28.1 | – | –
5 | GUCAGCUCGUGAGGAUAUGCAACACUGCUUCGGCAGUGUAUUAAGAUCACAUGAGGAUCACCCAUGUAGAAGGCACGAGCUGAU | 6.36 | 34.8 | – | –
6 | GUCAGGAAUGUAGGAUAUCGUCAGGAUAACUGGCGAGAAGGACAUGAGGAUCACCCAUGUAAAAUGAAAGAUAAUAAACCUGGC | 19.3 | 31.1 | – | –
7 | GUCAUCAUAUGAGGAUAUGACACCGAAACGGUGUCAGAAGGCAUGUCGAUAGACAUGAGGAUCACCCAUGUUUACAUGAUGACA | – | – | 84.3 | 19.7
8 | GUCAUGUCAGGAUAUUUUGGUCAACUCAUCGGUCGACCCUAAGAGAAGGGACAUGAGGAUCACCCAUGUUCGCA | 26.8 | 77.8 | – | –
9 | GUCAUGUGAGGAUAUGUAGCCACGAAAUCUUGUAGAGGCAGACAGAAGGCACAUGAGGAUCACCCAUGUGUUUU | 31.6 | 258 | – | –
10 | GUCAUGUUAGGAUAUCUGGCAUGUGACUUCGGUCACUGUCCAGAGAAGGAACAUGAGGAUCACCCAUGUUGGAC | 75.1 | 57.1 | – | –
11 | GUCAUUAAACAGAAGGUGUAGUACAUGAGGAUCACCCAUGUAUAACUAACUAAAUUUGUAAUUAACAAGGAUAUGUACUAAUCG | – | – | 6.58 | 6.63
12 | GUCAUUAAACAGAAGGUGUUGUACAUGAGGAUCACCCAUGUUUAUCUAAUUAAAUUUGUAAUUAACAAGGAUAUGUACUAAUCG | – | – | 231 | 131
13 | GUCCAGUUAGGAUAUCAAUGCCACAACAUGAGGAUCACCCAUGUUUGGGUCCCUCACCAAUGAGAAGGAACGGGAC | 34.7 | 99.1 | – | –
14 | GUCCCGUCUAGCUUCAGCACAUGAGGAUCACCCAUGUCCUAGAGAAGGGCCUAGAGUUAUCAAAGGCAGGAUAUCUGCACAUGG | 30.8 | 47.7 | – | –
15 | GUCCUUUCUGAGGAUAUUAUCUGGUUCGAUUGAUAAGAAGGCAGUACAUGAGGAUCACCCAUGUGGGUCGUUUG | 37.3 | 244 | – | –
16 | GUCGAGUGAGGAUAUGGUGAGUAGUGCCUGAGCGCUGCUCACCAGAAGGCACAUGAGGAUCACCCAUGUAUAGC | – | 29 | – | –
17 | GUCGAGUGAGGAUAUGGUGAGUAGUGCCUGAGCGCUGCUCACCAGAAGGCACAUGAGGAUCACCCAUGUAUGUC | 13.7 | 20.7 | – | –
18 | GUCGGAAACGACAAAAGUAGCAUACGAGAAGGCUGAUCCAAGACAUGAGGAUCACCCAUGUAGUUAGAGGAUAUUGGAUGCUAC | – | – | 63.8 | 10.7
19 | GUCGGAAACGACAAAAGUAUGGAUCCAGAAGGCAUGACACAUGAGGAUCACCCAUGUCUAAGAUAUGAGGAUAUGGAUCCAUAC | – | – | 4.97 | 4.71

Row | Sequence | apparent Kd [1] [nM] | apparent Kd [2] [nM] | apparent Kd [3] [nM] | apparent Kd [4] [nM]
20 | GUCGGAUGUAUAGGAUAUCGACUGGAUAACAGUCGAGAAGGAUACAUGAGGAUCACCCAUGUAAUAAUAAUAAUAAUAACCGAC | 12.8 | 24.6 | – | –
21 | GUCGGCUCGUGAGGAUAUACAACACUGCUUCGGCAGUGUAUUAAGAUCACAUGAGGAUCACCCAUGUAGAAGGCACGAGCUGAU | 13.8 | 221 | – | –
22 | GUCGUGCGGCUUUGCUGUACGAGUACAUGAGGAUCACCCAUGUAGGAUAUGGUUCGUUUUGCGUGCUAGAAGGGCGUGCGUUGU | 25.7 | 21.3 | – | –
23 | GUCUGGCUAGGAUAUACAGUGUCCACAAGUUAGUUACCCUAACAUGAGGAUCACCCAUGUAGAAGGAGUGAGAA | 72.9 | 308 | – | –
24 | GUGACGAAUGUAGGAUAUGCUGACCAAUGGUCAGCAGAAGGACAUGAGGAUCACCCAUGUCAUCCUUAUAAUAAAUAACGUCAC | 13.4 | 18.1 | – | –
25 | GUGACGGAUGUAGGAUAUGCUGACCAAUGGUCAGCAGAAGGACAUGAGGAUCACCCAUGUCAUCCUUAUAAUAAAUACCGUCAC | – | 18.3 | – | –
26 | GUGCACACUCGAGGAUAUCGGAGUUUUCUCCUUCGAGAAGGCGAUUCGUGCCGUGUUAUUCUGGACAUGAGGAUCACCCAUGUG | – | – | 110 | 36.5
27 | GUGCCUUGGGAGAAGGUAUUAAGCAAAGCAAUAUAAGGAUAUUCAUACCGGAAACGGACAUGAGGAUCACCCAUGUGGCACAAA | – | – | 713 | 233
28 | GUGCGAGCCACAGGAUAUCUACAGAUUUAUCGUAGAGAAGGGUGACCUCGUGCACCACAUGAGGAUCACCCAUGUAACUAGGCG | – | – | 19.6 | 36.3
29 | GUGGAGUAAGGAUAUACAUGAGGAUCACCCAUGUGAGGGUAUGAGAAGGGAAUGAGAGGUAGAAGGUACGAGGG | 172 | 107 | – | –
30 | GUGGAGUACGUAGGAUAUGUAGGAUAUUCCUACAUGAGGAUCACCCAUGUUUACAUGGAAGAAGGACAGAAGGACGUGCUCCAG | – | – | 1430 | 14.3
31 | GUGGCAUACCGAGGAUAUUCAUAUAAUAAAUAAACAUGAGGAUCACCCAUGUGGCGAAAGCCUUGGGAGAAGGCGGAAUGCUAC | – | – | 574 | 38.2
32 | GUGGCUAGUGCAGGAUAUUGGCGCGUGUAGUGUCGAGAAGGGCACAUGAGGAUCACCCAUGUGAUCAAUCACUGCUAAGGCCGC | 7.04 | 7.31 | – | –
33 | GUGGUACAUGAGGAUCACCCAUGUCAGGAUAUCGUGUGUUUUUUUUCGGCCGCGCGUGCGAGAAGGGACGUCUU | 19.6 | 19.4 | – | –
34 | GUGGUACAUGAGGAUCACCCAUGUUAGGAUAUCGCGUGAGGUAAAACUUACACACACACGAGAAGGGACGACAU | 88.6 | 56.2 | – | –
35 | GUGGUCAGACAUGAGGAUCACCCAUGUGGAAUAAAUAACACACAGGAUAUCAAAUAUAAAAUAUAUGAGAAGGGUGGAUUGGUG | – | – | – | 224
36 | GUGGUCAGACAUGAGGAUCACCCAUGUGGAAUAAAUAACGAACAGGAUAUGCAAUAUAGGAUAUAGUAGAAGGGUUGAUUGGUG | – | – | 104 | 138
37 | GUGGUCAGACAUGAGGAUCACCCAUGUGGAAUAAAUAAGGUACAGGAUAUCUAAUAUAGGAUAUAAGAGAAGGGUAGGUUGGUG | – | – | 75.4 | 78.4
38 | GUGGUCAGACAUGAGGAUCACCCAUGUGGAAUAAAUAAGGUCAAGGAUAUUCAAUAUAGGAUAUAGAAGAAGGUGAGGUUGGUG | – | – | 136 | 188

Row | Sequence | apparent Kd [1] [nM] | apparent Kd [2] [nM] | apparent Kd [3] [nM] | apparent Kd [4] [nM]
39 | GUGUACAGAGGAUAUACAUGAGCAUGGAAACAUGCAACUUCACAUGAGGAUCACCCAUGUAGAAGGCUGUACAC | 25.1 | 111 | – | –
40 | GUGUACAGAGGAUAUACAUGAGCUAGGAAACUAGCAAACUCACAUGAGGAUCACCCAUGUAGAAGGCUGUACAC | 264 | 54.7 | – | –
41 | GUGUACAGAGGAUAUAUAUGAGCAUGGAAACAUGCAAGAUCACAUGAGGAUCACCCAUGUAGAAGGCUGUACAC | 88.4 | 541 | – | –
42 | GUGUACGAAGGAUAUACAUGAGGAUCACCCAUGUGAAUAAGAUAGAAUAAGAUAAAGUGUAGAAGGUCGAGUGU | 33 | 29.4 | – | –
43 | GUGUACGGAGGAUAUGUAUGGGCAGGCUGACCUGCAGCUUCACAUGAGGAUCACCCAUGUAGAAGGCUGUGCAC | 12.1 | 24.2 | – | –
44 | GUGUAGUGAGGAUAUACAUGAGGAUCACCCAUGUGAAUAAGAUAGAAUAAGAUAAAGUGUAGAAGGCAUAGUGU | 40.2 | 31.5 | – | –
45 | GUGUCUUGGGAGAAGGCCGAUAGCAAAGCUAUCGGAGGAUAUUCAUACCGGAAACGGACAUGAGGAUCACCCAUGUGGCACAAA | – | – | 1130 | 36.8
46 | GUGUUGUAUGUAGGAUAUGCAUACUGUUAGUAUGCAGAAGGACAUGAGGAUCACCCAUGUAUAUUAUUAUUAUAUAUCAUACAU | 21.1 | 36.8 | – | –
47 | GUGUUUGAUGAGGAUAUCGUUGUGGGUAUAUAGCGAGAAGGCAUUACAUGAGGAUCACCCAUGUAGUGUGGGUU | 26.2 | 49.4 | – | –
48 | GUUACACAUGAGGAUCACCCAUGUAAGGAUAUGCUGCGGUCGCGAAAACGUGACUGCAGCAGAAGGUACACAUG | 119 | 121 | – | –
49 | GUUACAUGAGGAUCACCCAUGUAUGUGUGGGAGUAAGUGUCUUAGGAUAUCUAUGAUUUAAAUUAAGAGAAGGAAGAUUGUUGU | – | – | 101 | 117
50 | GUUAGACAUGAGGAUCACCCAUGUGAGGAUAUGAUGCGAUCGUGAUGAAAUGAUCGCAUCAGAAGGCACAUAUG | 153 | 423 | – | –
51 | GUUAGCUCGUGAGGAUAUACAACACUGCUUCGGCAGUGUAUUAAGAUCACAUGAGGAUCACCCAUGUAGAAGGCACGAGCUGAU | 12.8 | 256 | – | –
52 | GUUAGUUAAGGAUAUACUGGGAGCUGCGGCGUCUCGCCGCAACAUGAGGAUCACCCAUGUAGAAGGUGGCCAUU | 765 | 425 | – | –
53 | GUUAUAUUUAGUUCAUACUAUAUGAUAGAAGGUGAAAUAUAGACAUGAGGAUCACCCAUGUAAUUCAAGGAUAUGUAGUUACUC | – | – | 29.9 | 21.5
54 | GUUCUUCCUGUAAGGAUAUCCAUGUAUCAAAGCAUGGAGAAGGUACAUGAGGAUCACCCAUGUCACCCGCGUUA | 20.2 | 45.3 | – | –
55 | GUUGGCUGAGGAUAUGCUUGCAUGCUUUUGUGUUGCGGGUGACAUGAGGAUCACCCAUGUAGAAGGUGGUCGGC | 1040 | 817 | – | –
56 | GUUGUGCGAGGAUAUAUGUGAGGUUUGCCUCAACAGGUAAUACAUGAGGAUCACCCAUGUAGAAGGCGCAUGAG | 102 | 589 | – | –
